Measurements of several laboratories.
Protocols differ between the studies behind these lines. pKi: −log10 of the molar value.
CA1: Carbonic anhydrase 1 (CA1, Homo sapiens, UniProt P00915)
Pam: Peptidylglycine alpha-amidating monooxygenase (Pam, Rattus norvegicus, UniProt P14925)
SNCA fibril: Alpha-synuclein, fibril (SNCA, Homo sapiens, UniProt P37840)
CA2: Carbonic anhydrase 2 (CA2, Homo sapiens, UniProt P00918)
Sigmar1: Sigma non-opioid intracellular receptor 1 (Sigmar1, Rattus norvegicus, UniProt Q9R0C9)
OPRD1: Delta-type opioid receptor (OPRD1, Homo sapiens, UniProt P41143)
ADRA2A: Alpha-2A adrenergic receptor (ADRA2A, Homo sapiens, UniProt P08913)

| SMILES | target | test | system | setting | pKi |
| --- | --- | --- | --- | --- | --- |
| NS(=O)(=O)c1nnc(NC(=O)CC2CC2)s1 | CA1 | enzyme activity, inhibitor |  |  | 6.43 |
| O=C(O)C=Cc1ccc([N+](=O)[O-])cc1 | Pam | enzyme activity, inhibitor |  | pH 6 | 3.22 |
| COc1ccc(C(=O)Nc2ccc(N3CCCN(c4ccccn4)CC3)cn2)cc1 | SNCA fibril | ligand displacement, radioligand |  |  | 6.73 |
| NC(=O)N1c2ccccc2C=Cc2ccccc21 | NAD(P)H dehydrogenase [quinone] 1 (NQO1, Homo sapiens, UniProt P15559) | enzyme activity, inhibitor, absorbance |  |  | 3.09 |
| CC(C)[C@@H](CC[C@@H](C)[C@H]1CC[C@H]2[C@@H]3[C@H](O)C[C@H]4C[C@@H](NCCCNCCCCNCCCN)CC[C@]4(C)[C@H]3CC[C@]12C)OS(=O)(=O)O | Receptor-type tyrosine-protein phosphatase F (Homo sapiens, UniProt P10586) | enzyme activity, inhibitor |  |  | 4.70 |
| Cc1cc(C)c2c(c1)[C@@H](N(Cc1cc(C(F)(F)F)cc(C(F)(F)F)c1)c1nnn(C)n1)CCCN2C[C@H]1CC[C@H](C(=O)O)CC1 | Cytochrome P450 2C19 (CYP2C19, Homo sapiens, UniProt P33261) | enzyme activity, inhibitor | human, liver microsomes | pH 7.4 | 5.12 |
| CN1CCN(c2ccc(-c3ccnn3-c3ccc(S(N)(=O)=O)cc3)cc2)CC1 | CA2 | enzyme activity, inhibitor, stopped-flow |  |  | 6.23 |
| CN(C)c1cccc2c(S(=O)(=O)Nc3ccc(C=CC(=O)O)cc3)cccc12 | Pam | enzyme activity, inhibitor |  |  | 5.00 |
| C#CCNCCCN1CCN(CCCNC(=O)c2ccc(C(=O)c3ccc([N+](=O)[O-])cc3)cc2)CC1 | Sigmar1 | ligand displacement, radioligand |  | cell membranes | 6.35 |
| CNC(=O)[C@@]12C[C@@H]1[C@@H](n1cnc3c(NCCC(F)(F)F)nc(C#Cc4ccc(Cl)s4)nc31)[C@H](O)[C@@H]2O | OPRD1 | ligand displacement, radioligand |  |  | < 5.00 |
| NS(=O)(=O)c1ccc(-n2nccc2-c2ccc(N3CCCCC3)cc2)cc1 | CA2 | enzyme activity, inhibitor, stopped-flow |  |  | 6.16 |
| NS(=O)(=O)c1nnc(NC(=O)C2CC2)s1 | CA2 | enzyme activity, inhibitor |  |  | 7.61 |
| CCCCN1CCC(COC(=O)c2ccc(N)c(OCF)c2)CC1 | ADRA2A | cell-free assay, radioligand |  |  | < 5.00 |
| Oc1cccc(Nc2nc(-c3ccc(F)cc3F)cs2)c1 | Cholecystokinin receptor type A (CCKAR, Homo sapiens, UniProt P32238) | cell-free assay |  |  | 5.44 |
| CCCCOC(=O)[C@@]12C[C@@H]1[C@@H](n1cnc3c(NC)nc(C#Cc4ccc(Cl)s4)nc31)[C@H](O)[C@@H]2O | OPRD1 | ligand displacement, radioligand |  |  | < 5.00 |
| C[C@H]1Oc2cc(cnc2N)-c2c(nn(C)c2C#N)CN(C)C(=O)c2ccc(F)cc21 | Protein-tyrosine kinase 2-beta (PTK2B, Homo sapiens, UniProt Q14289) | cell-free assay |  | lysate | 7.18 |
| CNc1nc2cc(OCCCCN3CCC(c4cccc(Cl)c4Cl)CC3)ccc2s1 | 5-hydroxytryptamine receptor 3A (HTR3A, Homo sapiens, UniProt P46098) | cell-free assay, radioligand |  |  | 6.43 |
| CNC(=O)[C@@]12C[C@@H]1[C@@H](n1cnc3c(NC4CC4c4ccccc4)nc(C#Cc4ccccc4)nc31)[C@H](O)[C@@H]2O (mixture of isomers) | OPRD1 | ligand displacement, radioligand |  |  | < 5.00 |
| CC1CCC(C(=O)Nc2nnc(S(N)(=O)=O)s2)CC1 (stereo not shown) | CA2 | enzyme activity, inhibitor |  |  | 7.59 |

| SMILES | target | test | system | setting | pKi |
| --- | --- | --- | --- | --- | --- |
| O=C(O)C=Cc1cccnc1 | Pam | enzyme activity, inhibitor |  | pH 6 | 2.22 |
| COc1cc2c(cc1OC)CN(CCCNC(=O)c1ccc(C(=O)c3ccc([N+](=O)[O-])cc3)cc1)CC2 | Sigmar1 | ligand displacement, radioligand |  | cell membranes | < 5.00 |
| NS(=O)(=O)c1ccc(-n2nccc2-c2ccc(N3CCOCC3)cc2)cc1 | CA2 | enzyme activity, inhibitor, stopped-flow |  |  | 6.20 |
| COc1ccnc(Oc2ccc(-c3c(C)c(=O)[nH]c(=O)n3C)c(C)c2)c1C(F)(F)F | ADRA2A | ligand displacement, radioligand |  |  | 5.16 |
| O=C(CCCCC1SC[C@@H]2NC(=O)N[C@H]12)NCCCN(CCCN1CCN(C2CCCCC2)CC1)CC(=O)Nc1ccc(C(=O)c2ccccc2)cc1 (stereo in doubt) | Sigmar1 | ligand displacement, radioligand |  | cell membranes | 6.66 |
| CNc1nc(C#Cc2ccc(Cl)s2)nc2c1ncn2[C@H]1[C@H](O)[C@H](O)[C@]2(C(=O)OC)C[C@H]12 | OPRD1 | ligand displacement, radioligand |  |  | < 5.00 |
| O=C(c1ccccc1)c1ccc(CNCCCN2C(=O)c3ccccc3C2=O)cc1 | Sigmar1 | ligand displacement, radioligand |  | cell membranes | 6.51 |
| CNC(=O)[C@@]12C[C@@H]1[C@@H](n1cnc3c(NC)nc(C#Cc4ccccc4Cl)nc31)[C@H](O)[C@@H]2O | OPRD1 | ligand displacement, radioligand |  |  | < 5.00 |
| COc1ccc(C(=O)Nc2ccc(N3CCC4(CC3)CCN(c3ccccn3)CC4)cc2)cc1 | SNCA fibril | ligand displacement, radioligand |  |  | < 6.00 |
| CNC(=O)[C@H]1O[C@@H](n2cnc3c(NC)nc(C#Cc4ccc(Cl)s4)nc32)[C@H](O)[C@@H]1O | OPRD1 | ligand displacement, radioligand |  |  | < 5.00 |
| NS(=O)(=O)c1nnc(NC(=O)CC2CCCC2)s1 | CA2 | enzyme activity, inhibitor |  |  | 7.71 |
| C#CCN(CCCN1CCN(C2CCCCC2)CC1)Cc1ccc(C(=O)c2ccc([N+](=O)[O-])cc2)cc1 | Sigmar1 | ligand displacement, radioligand |  | cell membranes | 7.53 |
| CNC(=O)[C@@]12C[C@@H]1[C@@H](n1cnc3c(NCc4cccc(Cl)c4)nc(C#Cc4ccccc4)nc31)[C@H](O)[C@@H]2O | OPRD1 | ligand displacement, radioligand |  |  | < 5.00 |
| C#CCN(CCCN1CCN(C2CCCCC2)CC1)CC(=O)Nc1ccc(C(=O)c2ccccc2)cc1 | Sigmar1 | ligand displacement, radioligand |  | cell membranes | 7.77 |
| NS(=O)(=O)c1nnc(NC(=O)C2CCCC2)s1 | CA1 | enzyme activity, inhibitor |  |  | 7.12 |
| Nc1ccnc2ccccc12 | ADRA2A | ligand displacement, radioligand |  | cell membranes | 5.25 |
| CNC(=O)[C@@]12C[C@@H]1[C@@H](n1cnc3c(NCc4cccc(Cl)c4)nc(Cl)nc31)[C@H](O)[C@@H]2O | OPRD1 | ligand displacement, radioligand |  |  | < 5.00 |
| NS(=O)(=O)c1nnc(NC(=O)CC2CCC2)s1 | CA2 | enzyme activity, inhibitor |  |  | 8.31 |
